This passage reports IC50 results from paper PMC4603714 (Drug Design, Development and Therapy, 2015).

The test system of experiment [1] is HDAC (HeLa cell nuclear extract). The experiment can be described thus: In vitro HDAC inhibition fluorescence assay. It is filed as biochemical, human. Conditions: read-out: HeLa cell nuclear extract IC50, substrate Boc-Lys(acetyl)-AMC, mean of three experiments. In outline: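 HeLa nuclear extract preincubated with test compound at several concentrations, 10 min at 37°C. Boc-Lys(acetyl)-AMC then added and incubated 30 min at 37°C. Reaction stopped with developer containing trypsin and trichostatin A. Fluorescence read 20 min later (ex 390/em 460 nm). Inhibition calculated relative to control wells. IC50 obtained by regression of concentration against inhibition ratio.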

Experiment [2] has as its system U937 cells. The experiment in a line: In vitro antiproliferative assay. It counts as cell-based. Conditions: Homo sapiens, U-937, 48 h, read-out: U937 IC50. In outline:
(§1)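 Cells kept in RPMI-1640 with 10% FBS at 37°C, 5% CO2. Passaged into plates the day before dosing and grown at least 4 h before test compound was added. Exposure was 48 h, then 0.5% MTT for 4 h. Formazan was dissolved in DMSO for 15 min and absorbance read at 570 nm. Inhibition was taken relative to control wells, and IC50 was obtained by regression of concentration versus inhibition ratio.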

In experiment [3] the test system is U266 cells. The experiment in a line: In vitro antiproliferative assay. It is filed as cell-based. The settings on record: Homo sapiens, U-266, 48 h, read-out: U266 IC50. In outline:
as §1

The subject of experiment [4] is KG-1 cells. The experiment in a line: In vitro antiproliferative assay. It counts as cell-based. Conditions: Homo sapiens, KG-1, 48 h, read-out: KG-1 IC50. In outline: as §1
Experiment [5] relates to HeLa cells. The experiment can be described thus: In vitro antiproliferative assay. It counts as cell-based. Conditions: Homo sapiens, 48 h, read-out: HeLa IC50. In outline: as §1
Experiment [6] deals with H7402 cells. The experiment in a line: In vitro antiproliferative assay. Conditions: Homo sapiens, H7402, 48 h, read-out: H7402 IC50. It counts as cell-based. In outline:
as §1

Experiment [7] has as its system HCT116 cells. The experiment can be described thus: In vitro antiproliferative assay. It is filed as cell-based. Conditions: Homo sapiens, HCT-116, 48 h, read-out: HCT116 IC50. In outline:
as §1

Take `COc1cccc(NC(=O)N[C@H](C(=O)Nc2ccc(C(=O)NO)cc2)c2ccccc2)c1` [Compound 7a, (S)-N-Hydroxy-4-(2-(3-(3-methoxyphenyl)ureido)-2-phenylacetamido)benzamide]: the IC50 came out at 13.3 nM in experiment [1] and 6100 nM in experiment [2].

For the molecule `O=C(Nc1cccc(Cl)c1)N[C@H](C(=O)Nc1ccc(C(=O)NO)cc1)c1ccccc1` [Compound 7b, (S)-4-(2-(3-(3-Chlorophenyl)ureido)-2-phenylacetamido)-N-hydroxybenzamide], the IC50 in experiment [1] is 12.6 nM; in experiment [2] it was 2900 nM.

For the molecule `O=C(Nc1ccccc1Cl)N[C@H](C(=O)Nc1ccc(C(=O)NO)cc1)c1ccccc1` [Compound 7c, (S)-4-(2-(3-(2-Chlorophenyl)ureido)-2-phenylacetamido)-N-hydroxybenzamide], the IC50 amounted to 2.3 nM in experiment [1] and 4400 nM in experiment [2].

As to `O=C(Nc1ccccc1F)N[C@H](C(=O)Nc1ccc(C(=O)NO)cc1)c1ccccc1` [Compound 7d, (S)-4-(2-(3-(2-Fluorophenyl)ureido)-2-phenylacetamido)-N-hydroxybenzamide], the IC50 in experiment [1] was found to be 76.1 nM.

Regarding `O=C(Nc1ccccc1Br)N[C@H](C(=O)Nc1ccc(C(=O)NO)cc1)c1ccccc1` [Compound 7e, (S)-4-(2-(3-(2-Bromophenyl)ureido)-2-phenylacetamido)-N-hydroxybenzamide], the half-inhibitory concentration (IC50) in experiment [1] was 4.1 nM; in experiment [2] it was 2000 nM.

For `Cc1ccccc1NC(=O)N[C@H](C(=O)Nc1ccc(C(=O)NO)cc1)c1ccccc1` [Compound 7f, (S)-N-Hydroxy-4-(2-phenyl-2-(3-(o-tolyl)ureido)acetamido)benzamide], the IC50 in experiment [1] worked out at 6.3 nM.

On to `Cc1ccc(NC(=O)N[C@H](C(=O)Nc2ccc(C(=O)NO)cc2)c2ccccc2)cc1` [Compound 7g, (S)-N-Hydroxy-4-(2-phenyl-2-(3-(p-tolyl)ureido)acetamido)benzamide], for which the IC50 in experiment [1] turned out to be 2.7 nM; in experiment [2] it was 3100 nM.

As to `O=C(Nc1ccc(Cl)cc1Cl)N[C@H](C(=O)Nc1ccc(C(=O)NO)cc1)c1ccccc1` [Compound 7h, (S)-4-(2-(3-(2,4-Dichlorophenyl)ureido)-2-phenylacetamido)-N-hydroxybenzamide], the IC50 in experiment [1] turned out to be 1.2 nM; in experiment [2], 5100 nM.

On to `Cc1cc(C)cc(NC(=O)N[C@H](C(=O)Nc2ccc(C(=O)NO)cc2)c2ccccc2)c1` [Compound 7i, (S)-4-(2-(3-(3,5-Dimethylphenyl)ureido)-2-phenylacetamido)-N-hydroxybenzamide], for which the results for the IC50 in experiment [1] and in experiment [2] were 15 nM and 5700 nM, respectively.

On to `CCc1cccc(CC)c1NC(=O)N[C@H](C(=O)Nc1ccc(C(=O)NO)cc1)c1ccccc1` [Compound 7j, (S)-4-(2-(3-(2,6-Diethylphenyl)ureido)-2-phenylacetamido)-N-hydroxybenzamide], for which the IC50 in experiment [1] was 178 nM.

`O=C(Nc1cccc2ccccc12)N[C@H](C(=O)Nc1ccc(C(=O)NO)cc1)c1ccccc1` [Compound 7k, (S)-N-Hydroxy-4-(2-(3-(naphthalen-1-yl)ureido)-2-phenylacetamido)benzamide]: in experiment [1], the IC50 amounted to 124 nM.

With `O=C(NO)c1ccc(NC(=O)[C@@H](NC(=O)c2ccc3ncccc3c2)c2ccccc2)cc1` [Compound 8a, (S)-N-(2-((4-(Hydroxycarbamoyl)phenyl)amino)-2-oxo-1-phenylethyl)quinoline-6-carboxamide], the IC50 in experiment [1] turned out to be 168 nM; in experiment [2], 10500 nM.

In the case of `O=C(NO)c1ccc(NC(=O)[C@@H](NC(=O)c2ccc3nccnc3c2)c2ccccc2)cc1` [Compound 8b, (S)-N-(2-((4-(Hydroxycarbamoyl)phenyl)amino)-2-oxo-1-phenylethyl)quinoxaline-6-carboxamide], the results for the half-inhibitory concentration (IC50) in experiment [1] and in experiment [2] were 163 nM and 10500 nM, respectively.

On to `O=C(NO)c1ccc(NC(=O)[C@@H](NC(=O)c2ccc3cc[nH]c3c2)c2ccccc2)cc1` [Compound 8c, (S)-N-(2-((4-(Hydroxycarbamoyl)phenyl)amino)-2-oxo-1-phenylethyl)-1H-indole-6-carboxamide], for which the figures for the IC50 in experiment [1] and in experiment [2] were 107 nM and 9800 nM, respectively.

As to `O=C(NO)c1ccc(NC(=O)[C@@H](NC(=O)c2cc3ccccc3[nH]2)c2ccccc2)cc1` [Compound 8d, (S)-N-(2-((4-(Hydroxycarbamoyl)phenyl)amino)-2-oxo-1-phenylethyl)-1H-indole-2-carboxamide], the results for the IC50 in experiment [1] and in experiment [2] were 53 nM and 8900 nM, respectively.

Take `O=C(NO)c1ccc(NC(=O)[C@@H](NC(=O)c2cnccn2)c2ccccc2)cc1` [Compound 8e, (S)-N-(2-((4-(Hydroxycarbamoyl)phenyl)amino)-2-oxo-1-phenylethyl)pyrazine-2-carboxamide]: the IC50 in experiment [1] came to 353 nM.

For `COc1ccccc1CN[C@H](C(=O)Nc1ccc(C(=O)NO)cc1)c1ccccc1` [Compound 9a, (S)-N-Hydroxy-4-(2-((2-methoxybenzyl)amino)-2-phenylacetamido)benzamide], the IC50 is 105 nM in experiment [1]; 750 nM in experiment [2]; 1500 nM in experiment [3]; 1100 nM in experiment [4]; 8000 nM in experiment [5]; 4100 nM in experiment [6]. Further, the IC50 in experiment [7] is 1400 nM.

Take `O=C(NO)c1ccc(NC(=O)[C@@H](NCc2ccccc2Cl)c2ccccc2)cc1` [Compound 9b, (S)-4-(2-((2-Chlorobenzyl)amino)-2-phenylacetamido)-N-hydroxybenzamide]: the IC50 in experiment [1] amounted to 56.1 nM; in experiment [2], 1100 nM; in experiment [3] it was 2400 nM; in experiment [4] it was 3400 nM; in experiment [5], 6000 nM; in experiment [6] it was 4200 nM. Further, the IC50 in experiment [7] is 5500 nM.

Consider `O=C(NO)c1ccc(NC(=O)[C@@H](NCc2ccccc2Br)c2ccccc2)cc1` [Compound 9c, (S)-4-(2-((2-Bromobenzyl)amino)-2-phenylacetamido)-N-hydroxybenzamide], for which the IC50 in experiment [1] was 12.8 nM; in experiment [2] it was 840 nM; in experiment [3], 2100 nM; in experiment [4], 1500 nM; in experiment [5], 15000 nM; in experiment [6] it was 7100 nM. Further, the IC50 in experiment [7] amounted to 2300 nM.

In the case of `O=C(NO)c1ccc(NC(=O)[C@@H](NCc2ccc(Cl)cc2)c2ccccc2)cc1` [Compound 9e, (S)-4-(2-((4-Chlorobenzyl)amino)-2-phenylacetamido)-N-hydroxybenzamide], the IC50 is 13.8 nM in experiment [1]; 950 nM in experiment [2]; 3000 nM in experiment [3]; 2000 nM in experiment [4]; 15600 nM in experiment [5]; 9600 nM in experiment [6]. In addition, the IC50 in experiment [7] was 3000 nM.

`O=C(NO)c1ccc(NC(=O)[C@@H](NCc2ccc(O)cc2)c2ccccc2)cc1` [Compound 9f, (S)-N-Hydroxy-4-(2-((4-hydroxybenzyl)amino)-2-phenylacetamido)benzamide]: the IC50 turned out to be 50.3 nM in experiment [1]; 980 nM in experiment [2]; 3300 nM in experiment [3]; 2500 nM in experiment [4]; 6800 nM in experiment [5]; 12400 nM in experiment [6]. In experiment [7], the IC50 was found to be 3000 nM.

Take `COc1cc(CN[C@H](C(=O)Nc2ccc(C(=O)NO)cc2)c2ccccc2)ccc1O` [Compound 9g, (S)-N-Hydroxy-4-(2-((4-hydroxy-3-methoxybenzyl)amino)-2-phenylacetamido)benzamide]: the IC50 worked out at 72 nM in experiment [1]; 2000 nM in experiment [2]; 4300 nM in experiment [3]; 5600 nM in experiment [4]; 200 nM in experiment [5]; 200 nM in experiment [6]. Also, the IC50 in experiment [7] was 6200 nM.

With `O=C(/C=C/c1ccc(NC(=O)[C@@H](NC(=O)Nc2ccccc2Cl)c2ccccc2)cc1)NO` [Compound 16a, (S, E)-3-(4-(2-(3-(2-Chlorophenyl)ureido)-2-phenylacetamido)phenyl)-N-hydroxyacrylamide], in experiment [1], the IC50 was 128 nM.

Consider `O=C(/C=C/c1ccc(NC(=O)[C@@H](NC(=O)Nc2ccccc2F)c2ccccc2)cc1)NO` [Compound 16b, (S, E)-3-(4-(2-(3-(2-Fluorophenyl)ureido)-2-phenylacetamido)phenyl)-N-hydroxyacrylamide], for which the IC50 in experiment [1] is 215 nM.

In the case of `O=C(/C=C/c1ccc(NC(=O)[C@@H](NC(=O)Nc2ccccc2Br)c2ccccc2)cc1)NO` [Compound 16c, (S, E)-3-(4-(2-(3-(2-Bromophenyl)ureido)-2-phenylacetamido)phenyl)-N-hydroxyacrylamide], the IC50 in experiment [1] stood at 91.7 nM.

With `Cc1ccccc1NC(=O)N[C@H](C(=O)Nc1ccc(/C=C/C(=O)NO)cc1)c1ccccc1` [Compound 16d, (S, E)-N-Hydroxy-3-(4-(2-phenyl-2-(3-(o-tolyl)ureido)acetamido)phenyl)acrylamide], in experiment [1], the IC50 came to 811 nM.
